From ChEMBL document CHEMBL1121694, “2-(Aminomethyl)phenols, a new class of saluretic agents. 3. Effects of functional group reorientation and modification” (1981) come the findings set out here.

For test [1], the system named is Canis familiaris. Briefly: Tested for the saluretic property in dogs after intravenous administration of 5 mg/kg; 0-99 micro equivalents of Na+ excreted per minute. It counts as functional, Canis lupus familiaris. Put shortly:
(§1)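 Each dog score comes from one animal (body weight 15.2-21 kg) given the dose as a single stat administration. The standard dose is 5 mg/kg unless another is designated. Protocol and scoring system are referenced to earlier work.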

Test [2] deals with Rattus norvegicus. Briefly: Evaluated for the saluretic property in rats after oral administration; score represents micro equivalents of Na+ excreted at a given mg/kg dose. In kind it is functional. Put shortly: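 The score is the geometric mean of three animals per cage, with three cages per dose. Protocol and scoring system are referenced to earlier work.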
The test system of test [3] is Canis familiaris. Briefly: Compound was tested for the saluretic property in dogs after intravenous administration of 5 mg/kg; 100-249 micro equivalents of Na+ excreted per minute. In kind it is functional, Canis lupus familiaris.
Test [4] relates to Canis familiaris. Briefly: Compound was tested for the saluretic property in dogs after intravenous administration of 5 mg/kg; >900 micro equivalents of Na+ excreted per minute. It counts as functional, Canis lupus familiaris. Summed up: as §1
Test [5] has as its system Canis familiaris. Briefly: Compound was tested for the saluretic property in dogs after intravenous administration of 5 mg/kg; 600-799 micro equivalents of Na+ excreted per minute. In kind it is functional, Canis lupus familiaris. Put shortly:
as §1

Test [6] relates to Canis familiaris. Briefly: Compound was evaluated for the saluretic property in dog after iv administration; score represents micro equivalents of Na+ excreted at a given mg/kg dose. In kind it is functional, Canis lupus familiaris. Summed up: as §1
In test [7] the test system is Canis familiaris. Briefly: Compound was tested for the saluretic property in dogs after intravenous administration of 5 mg/kg; activity above 5 mg/kg. In kind it is functional, organism-based. Conditions: Canis lupus familiaris. Put shortly: as §1
Test [8] has as its system Canis familiaris. Briefly: Compound was tested for the saluretic property in dogs after intravenous administration of 10 mg/kg. In kind it is functional, Canis lupus familiaris. Summed up:
as §1

The test system of test [9] is Canis familiaris. Briefly: Compound was tested for the saluretic property in dogs after intravenous administration of 5 mg/kg; 800-899 micro equivalents of Na+ excreted at a given mg/kg dose. In kind it is functional, Canis lupus familiaris. Summed up:
as §1

The test system of test [10] is Canis familiaris. Briefly: Compound was tested for the saluretic property in dogs after intravenous administration of 1 mg/kg; >900 micro equivalents of Na+ excreted per minute. In kind it is functional, Canis lupus familiaris. Put shortly: as §1

As for `O=Cc1c(O)c(Cl)cc(Cl)c1Cl`, the Score in test [1] and in [2] was 0 in each case.
In the case of `Cl.NCc1c(N)c(Cl)cc(Cl)c1Cl`, in test [1], the Score was found to be 0.
As to `CC(C)(C)c1cc(I)c(O)c(C(=O)O)c1`, the Score was 1 in [3] and 0 in test [2].
On to `CC(C)(C)c1cc(Cl)c(O)c(CN)c1.Cl`, for which the Score in test [4] and in test [2] was 6 throughout.
Regarding `CC(C)(C)c1cc(I)c(O)c(CN)c1.Cl`, the Score came out at 4 in test [5] and 6 in test [2].
In the case of `CC(C)(C)c1cc(Cl)c(O)c(CCCN)c1`, the Score in test [6] was 0.
As to `Cl.NCc1cc(Cl)c(O)c(Cl)c1Cl`, the Score in [1] and in test [2] was 0 in each case.
Take `NS(=O)(=O)c1c(O)c(Cl)cc(Cl)c1Cl`: the Score in test [2] was found to be 0.
As for `NCc1cc(Cl)cc(Cl)c1O`, the Score result in test [7] is recorded as “activity above 5 mg/kg”; in test [2], 2.
In the case of `NCc1c(Cl)cc(Cl)c(O)c1Cl`, the Score in test [8] and in test [2] was 0 throughout.
`Cl.NCCc1c(O)c(Cl)cc(Cl)c1Cl`: the Score in test [3] and in test [2] was 1 each time.
For `NS(=O)(=O)c1cc2c(cc1Cl)NCNS2(=O)=O` [HYDROCHLOROTHIAZIDE], the Score is reported as 1 in [3] and 2 in test [2].
Turning to `Cl.NCC(O)c1c(O)c(Cl)cc(Cl)c1Cl` (centres undefined), the Score in [3] amounted to 1; in [2], 0.
`COc1c(Cl)c(O)c(C=O)c(OC)c1Cl`: the Score in test [1] and in test [2] was 0 each time.
Turning to `Cl.NCc1c(O)c(Cl)cc(Cl)c1Cl`, the Score in [9] was determined as 5; in [2] it was 3.
`Cl.NCc1cc(Cl)cc(Cl)c1`: the Score in test [1] and in test [2] was 0 each time.
Take `NS(=O)(=O)c1cc(C(=O)O)c(NCc2ccco2)cc1Cl` [FUROSEMIDE]: the results for the Score in test [10] and in test [2] were 6 and 3, respectively.
In the case of `COc1c(Cl)c(O)c(C(=O)O)c(OC)c1Cl`, the Score in [1] and in [2] was 0 each time.
Regarding `Nc1c(O)c(Cl)cc(Cl)c1Cl`, in test [2], the Score was found to be 0.
Regarding `OCc1c(O)c(Cl)cc(Cl)c1Cl`, the Score in test [1] and in test [2] was 0 throughout.
For `O=C(O)c1c(O)c(Cl)cc(Cl)c1Cl`, the Score in [2] is 0.
Take `COc1c(Cl)c(O)c(CN)c(OC)c1Cl.Cl`: the Score in test [4] is on record as 6; in [2], 5.
